Data set [1] has as its system Rattus norvegicus. Kind of data set: Antiinflammatory activity in Wistar albino rat assessed as inhibition of carrageenan-induced paw edema at 30 mg/kg, ig administered 1 hr before carrageenan challenge measured after 4 hrs post carrageenan challenge by plethysmometer. It is filed as functional. Conditions: po, route intragastric. The method in brief:
(§1)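 Male Wistar rats (140–160 g), three groups of eight; drug as 0.5% CMC suspension i.g., controls given CMC only. 1 h later, 0.1 ml of 0.1% carrageenan in 0.9% NaCl injected sub-plantar into right hind paw. Paw volume read by plethysmometer hourly to 6 h and at 24 h; inhibition % = (Vc − Vt)/Vc × 100 from mean volume increases; mean ± SEM.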
Background: The carrageenan paw model is a standard test of acute inflammation.

The subject of data set [2] is Rattus norvegicus. Kind of data set: Gastrointestinal toxicity in Wistar rat assessed as ulcerogenic effect at 100 mg/kg, po measured after 17 hrs post treatment (Rvb =0.50 +/- 0.41). Also noted: dose 100 mg/kg, route oral. The data set is classed as organism-based. Particulars: in vivo. The essentials: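 Wistar rats, 150–200 g, eight per group, fasted at least 8 h with water ad libitum. Drug is given orally as a 0.5% CMC suspension at 10 ml/kg; controls get 0.5% CMC. Food is returned after 30 min. At 17 h rats are killed with CO₂ and stomachs removed. Damage score is the summed lesion lengths in mm per rat; mean ± SEM.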

Data set [3] is described as follows: Plasma concentration in ICR mouse at 5 mg/kg, iv after 4 hrs by HPLC/MS/MS analysis. It is filed as ADME, organism-based. Also noted: dose 5 mg/kg, route intravenous.
Data set [4] is described as follows: Drug level in ICR mouse brain at 5 mg/kg, iv after 0.5 hrs by HPLC/MS/MS analysis. It is filed as ADME, organism-based. Also noted: dose 5 mg/kg, route intravenous. Particulars: read-out: Drug uptake.
Data set [5] can be described thus: Drug level in ICR mouse brain at 5 mg/kg, iv after 4 hrs by HPLC/MS/MS analysis. The data set is classed as ADME, organism-based. Also noted: dose 5 mg/kg, route intravenous. Particulars: read-out: Drug uptake.
Data set [6] can be described thus: Drug level in ICR mouse brain at 10 mg/kg, po after 6 hrs by HPLC/MS/MS analysis. It is filed as ADME, organism-based. Also noted: dose 10 mg/kg, route oral. Particulars: read-out: Drug uptake.
Data set [7] concerns Nucleic Acid. Kind of data set: Ratio of drug level in brain to plasma in ICR mouse at 5 mg/kg, iv after 6 hrs by HPLC/MS/MS analysis. The data set is classed as ADME, organism-based. Also noted: dose 5 mg/kg, route intravenous.
The subject of data set [8] is Rattus norvegicus. Kind of data set: Antiinflammatory activity in Wistar albino rat assessed as inhibition of carrageenan-induced paw edema at 33.6 mg/kg, ig administered 1 hr before carrageenan challenge measured after 4 hrs post carrageenan challenge by plethysmometer. It is filed as functional. Conditions: po, route intragastric. The method in brief: as §1
The target in data set [9] is Prostaglandin G/H synthase 1 (Homo sapiens, UniProt P23219). Kind of data set: Inhibition of COX1 in human HEL 92.1.7 cells assessed as thromboxane B2 production incubated for 30 mins before arachidonic acid addition measured after 15 mins by ELISA. It is filed as cell-based. The method in brief: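 HEL92.1.7 cells at 10⁸/ml in fresh medium, incubated with drug (10⁻⁶–10 μM range) for 30 min at 37 °C. TXB₂ is measured in cell-free supernatant by ELISA and expressed as a ratio to vehicle-only cultures; mean ± SD; IC50 from the concentration–response curve.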
Chain of Prostaglandin G/H synthase 1 (Homo sapiens, UniProt P23219) (P23219 whole entry): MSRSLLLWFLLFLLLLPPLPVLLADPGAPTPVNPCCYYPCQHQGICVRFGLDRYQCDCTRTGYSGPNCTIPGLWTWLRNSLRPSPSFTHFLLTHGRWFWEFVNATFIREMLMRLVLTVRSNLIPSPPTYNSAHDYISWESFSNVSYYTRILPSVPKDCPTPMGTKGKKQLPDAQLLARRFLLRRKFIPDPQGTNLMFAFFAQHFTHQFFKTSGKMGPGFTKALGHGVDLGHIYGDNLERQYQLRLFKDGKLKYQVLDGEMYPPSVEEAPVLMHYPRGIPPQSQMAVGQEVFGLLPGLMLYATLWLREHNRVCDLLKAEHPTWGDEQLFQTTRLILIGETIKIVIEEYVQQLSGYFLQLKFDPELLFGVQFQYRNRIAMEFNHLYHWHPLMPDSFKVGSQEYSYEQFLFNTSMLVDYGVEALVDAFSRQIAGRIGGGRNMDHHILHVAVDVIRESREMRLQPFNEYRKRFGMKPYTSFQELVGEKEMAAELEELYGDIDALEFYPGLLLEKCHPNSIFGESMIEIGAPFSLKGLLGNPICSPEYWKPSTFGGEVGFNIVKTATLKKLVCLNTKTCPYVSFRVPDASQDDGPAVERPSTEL
For orientation: In an ELISA, binding on a coated surface is turned into a signal by an enzyme label.

A short description of data set [10]: Apparent volume of distribution in ICR mouse at 5 mg/kg, iv. The data set is classed as ADME, organism-based. Also noted: dose 5 mg/kg, route intravenous. Conditions: in vivo, read-out: Vz.
Data set [11] is described as follows: Apparent half life in ICR mouse at 10 mg/kg, po. It is filed as ADME, organism-based. Also noted: dose 10 mg/kg, route oral. Conditions: in vivo, read-out: t1/2(app) (converted).
The subject of data set [12] is Mus musculus. As to the kind of experiment: Analgesic activity in Swiss albino mouse assessed as inhibition of acetic acid-induced writhing at 33.6 mg/kg, ig administered 1 hr before acetic acid challenge measured 10 mins post acetic acid challenge. The data set is classed as functional. Particulars: po, route intragastric. The method in brief:
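Male Swiss albino mice (22–24 g), three groups, n = 8; drug suspended in 0.5% CMC given i.g. (0.3 ml/10 g) 1 h before i.p.-unspecified injection of 1% (v/v) acetic acid at 0.1 ml/10 g. Writhes counted for 10 min starting 10 min after acetic acid; activity as percent decrease in writhing versus vehicle control; mean ± SEM, ANOVA then t-test.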
For orientation: In writhing tests, fewer writhes than in controls are read as antinociception.

Data set [13] has as its system Nucleic Acid. As to the kind of experiment: Ratio of drug level in brain to plasma in ICR mouse at 5 mg/kg, iv after 1 hr by HPLC/MS/MS analysis. The data set is classed as ADME, organism-based. Also noted: dose 5 mg/kg, route intravenous.
Data set [14] deals with Nucleic Acid. As to the kind of experiment: Ratio of drug level in brain to plasma in ICR mouse at 10 mg/kg, po after 0.083 hrs by HPLC/MS/MS analysis. Also noted: dose 10 mg/kg, route oral. It is filed as ADME, organism-based.
Data set [15] concerns Nucleic Acid. As to the kind of experiment: Ratio of drug level in brain to plasma in ICR mouse at 10 mg/kg, po after 2 hrs by HPLC/MS/MS analysis. It is filed as ADME, organism-based. Also noted: dose 10 mg/kg, route oral.
For data set [16], the system named is Nucleic Acid. Kind of data set: Ratio of drug level in brain to plasma in ICR mouse at 10 mg/kg, po after 4 hrs by HPLC/MS/MS analysis. Also noted: dose 10 mg/kg, route oral. It is filed as ADME, organism-based.
Data set [17] addresses T1, Prostaglandin G/H synthase 1 (Ovis aries, UniProt P05979).
T1 sequence (P05979 whole entry): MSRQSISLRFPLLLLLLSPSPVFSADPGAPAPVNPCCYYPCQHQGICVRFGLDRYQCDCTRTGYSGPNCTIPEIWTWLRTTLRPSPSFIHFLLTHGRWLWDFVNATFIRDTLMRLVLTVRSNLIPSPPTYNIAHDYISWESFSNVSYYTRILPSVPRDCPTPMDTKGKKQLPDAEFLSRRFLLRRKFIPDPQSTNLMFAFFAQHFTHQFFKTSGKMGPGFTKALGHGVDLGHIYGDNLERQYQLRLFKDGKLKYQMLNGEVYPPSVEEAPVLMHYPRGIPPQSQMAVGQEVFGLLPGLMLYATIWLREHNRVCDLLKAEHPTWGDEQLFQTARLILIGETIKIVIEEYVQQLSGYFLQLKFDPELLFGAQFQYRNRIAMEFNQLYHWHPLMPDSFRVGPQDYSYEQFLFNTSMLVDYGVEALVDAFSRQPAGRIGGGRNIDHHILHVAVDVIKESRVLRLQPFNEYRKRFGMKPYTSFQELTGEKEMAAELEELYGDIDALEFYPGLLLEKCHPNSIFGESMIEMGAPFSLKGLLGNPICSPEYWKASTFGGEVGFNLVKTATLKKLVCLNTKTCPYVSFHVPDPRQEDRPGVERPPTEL
Kind of data set: Inhibition of ovine COX1 by EIA.

For data set [18], the system named is Mus musculus. Kind of data set: Ratio of drug level in brain to plasma in ICR mouse at 5 mg/kg, iv.
The test system of data set [19] is Mus musculus. As to the kind of experiment: Ratio of drug level in brain to plasma in ICR mouse at 10 mg/kg, po.

`CC(C)Cc1ccc([C@H](C)C(=O)O)cc1` [DEXIBUPROFEN]: the inhibition in vivo (commonly the relative decrease from the control value, in per cent) at 30 mg/kg in the data set on Rattus norvegicus [1] came out at 29.5%. The Activity entry in the data set with Rattus norvegicus [2] is “Toxic”. In addition, the concentration at 4 h in data set [3] is 927 ng/mL; in data set [5], 41.5 ng/g. Besides, the concentration at 0.5 h in [4] was 613 ng/g. The concentration at 6 h in data set [6] is 43.1 ng/g. The BPR in the data set on Nucleic Acid [7] stood at 0.059 mL/g.
Turning to `CC(C)Cc1ccc([C@H](CF)C(=O)O)cc1`, the inhibition in vivo at 33.6 mg/kg in the data set on Rattus norvegicus [8] was 41.3%; with Mus musculus [12] it was 50%. In addition, the IC50 (as a rule, the concentration that inhibits the measured activity by half) in [9] was 1.23 nM; in data set [17] it was 500 nM. The inhibition entry in data set [9] was “Dose-dependent effect”. In addition, the Vd in data set [10] stood at 0.27 L/kg. The half-life in data set [11] was 45 min. In data set [3], this compound gave a concentration at 4 h of 206 ng/mL. Also, the concentration at 0.5 h in [4] came out at 523 ng/g. For the same compound, the BPR with Nucleic Acid [13] was found to be 0.041 mL/g; with Nucleic Acid [14], 0.027 mL/g; with Nucleic Acid [15] it was 0.03 mL/g; in the data set with Nucleic Acid [16] it was 0.032 mL/g; with Mus musculus [18] it was 0.031 mL/g; with Mus musculus [19] it was 0.025 mL/g.

The values are drawn from ChEMBL document CHEMBL1944509, “Methyl-monofluorination of ibuprofen selectively increases its inhibitory activity toward cyclooxygenase-1 leading to enhanced analgesic activity and reduced gastric damage in vivo” (Bioorg Med Chem Lett, 2011).
